Test results reported in ChEMBL document CHEMBL4725360, “Optimization of Acetazolamide-Based Scaffold as Potent Inhibitors of Vancomycin-Resistant Enterococcus” (J Med Chem, 2020).
In brackets after ≈: the same amount, converted by molar mass. Activity calls are given as the source filed them. The rule behind the calls is not given here.

Columns and labels:
Enterococcus faecium [1] = assay: Inhibition of carbonic anhydrase in Enterococcus faecium ATCC 700221 assessed as antibacterial activity incubated for 18 to 20 hrs in presence of ambient air by CLSI protocol based broth microdilution assay; conditions: time hrs 18-20
Procedure, shortened: (§1)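 CLSI broth microdilution: inoculum about 5 × 10⁵ CFU/mL in trypticase soy broth with serial dilutions of agents. Paired plates incubated at 37 °C for 18–20 h, one set in ambient air ("normal"), the other under 5% CO₂. MIC is the lowest concentration completely inhibiting visible growth.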

Enterococcus faecium [2] = assay: Antibacterial activity against Enterococcus faecium NR-28978 incubated for 18 to 20 hrs under aerobic condition by CLSI protocol based broth microdilution assay; type: functional; conditions: time hrs 18-20
Procedure, shortened: (§2)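 Broth microdilution per CLSI. Strains grown aerobically overnight on trypticase soy agar at 37 °C. Inoculum set to 0.5 McFarland, diluted in trypticase soy broth to about 5 × 10⁵ CFU/mL. Agents serially diluted, plates incubated aerobically at 37 °C for 18–20 h. MIC is the lowest concentration with no visible growth. Compound stocks 10 mg/mL in DMSO.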

Enterococcus faecalis [3] = assay: Antibacterial activity against Enterococcus faecalis NR-31970 incubated for 18 to 20 hrs under aerobic condition by CLSI protocol based broth microdilution assay; type: functional, organism-based; conditions: time hrs 18-20; procedure, shortened: as §2
Enterococcus faecium [4] = assay: Antibacterial activity against Enterococcus faecium NR-31916 incubated for 18 to 20 hrs under aerobic condition by CLSI protocol based broth microdilution assay; type: functional; conditions: time hrs 18-20; procedure, shortened: as §2
Enterococcus faecium [5] = assay: Antibacterial activity against Enterococcus faecium NR-31903 incubated for 18 to 20 hrs under aerobic condition by CLSI protocol based broth microdilution assay; type: functional; conditions: time hrs 18-20; procedure, shortened: as §2
Enterococcus faecium [6] = assay: Inhibition of carbonic anhydrase in Enterococcus faecium ATCC 700221 assessed as antibacterial activity incubated for 18 to 20 hrs in presence of 5% CO2 by CLSI protocol based broth microdilution assay; conditions: time hrs 18-20; procedure, shortened: as §1
Enterococcus faecalis [7] = assay: Antibacterial activity against Enterococcus faecalis NR-31975 incubated for 18 to 20 hrs under aerobic condition by CLSI protocol based broth microdilution assay; type: functional, organism-based; conditions: time hrs 18-20; procedure, shortened: as §2
Enterococcus faecium [8] = assay: Antibacterial activity against Enterococcus faecium NR-31914 incubated for 18 to 20 hrs under aerobic condition by CLSI protocol based broth microdilution assay; type: functional; conditions: time hrs 18-20; procedure, shortened: as §2
Enterococcus faecium [9] = assay: Antibacterial activity against Enterococcus faecium NR-31971 incubated for 18 to 20 hrs under aerobic condition by CLSI protocol based broth microdilution assay; type: functional; conditions: time hrs 18-20; procedure, shortened: as §2
[10] = Cytotoxicity against human Caco2 cells incubated for 2 hrs by MTS assay; type: cell-based; conditions: Caco-2 cells
Procedure, shortened: (§3)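 Caco-2 cells maintained in DMEM with 10% FBS, non-essential amino acids and penicillin-streptomycin at 37 °C, 5% CO₂. Compound exposure for 2 h in serum-free medium at several concentrations; DMSO-matched controls. Viability expressed relative to DMSO controls (mean ± SD), and CC₅₀ derived.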

Caco-2 = assay: Cytotoxicity against human Caco2 cells at 128 ug/ml incubated for 2 hrs by MTS assay; type: cell-based; conditions: caco-2, 2 h, dose 128 µg/ml; procedure, shortened: as §3
Enterococcus faecium [11] = assay: Antibacterial activity against Enterococcus faecium NR-32052 incubated for 18 to 20 hrs under aerobic condition by CLSI protocol based broth microdilution assay; type: functional; conditions: time hrs 18-20; procedure, shortened: as §2
Enterococcus faecium [12] = assay: Antibacterial activity against Enterococcus faecium HM968 incubated for 18 to 20 hrs under aerobic condition by CLSI protocol based broth microdilution assay; type: functional; conditions: time hrs 18-20; procedure, shortened: as §2
Enterococcus faecium [13] = assay: Antibacterial activity against Enterococcus faecium HM965 incubated for 18 to 20 hrs under aerobic condition by CLSI protocol based broth microdilution assay; type: functional; conditions: time hrs 18-20; procedure, shortened: as §2
Enterococcus faecium [14] = assay: Antibacterial activity against Enterococcus faecium NR-32065 incubated for 18 to 20 hrs under aerobic condition by CLSI protocol based broth microdilution assay; type: functional; conditions: time hrs 18-20; procedure, shortened: as §2
Enterococcus faecalis [15] = assay: Antibacterial activity against Enterococcus faecalis HM-335 incubated for 18 to 20 hrs under aerobic condition by CLSI protocol based broth microdilution assay; type: functional; conditions: time hrs 18-20; procedure, shortened: as §2
Enterococcus faecalis [16] = assay: Antibacterial activity against Enterococcus faecalis HM-334 incubated for 18 to 20 hrs under aerobic condition by CLSI protocol based broth microdilution assay; type: functional; conditions: time hrs 18-20; procedure, shortened: as §2
Enterococcus faecium [17] = assay: Antibacterial activity against Enterococcus faecium NR-31972 incubated for 18 to 20 hrs under aerobic condition by CLSI protocol based broth microdilution assay; type: functional; conditions: time hrs 18-20; procedure, shortened: as §2
Enterococcus faecalis [18] = assay: Inhibition of carbonic anhydrase in Enterococcus faecalis HM-334 assessed as antibacterial activity incubated for 18 to 20 hrs in presence of 5% CO2 by CLSI protocol based broth microdilution assay; conditions: time hrs 18-20; procedure, shortened: as §1
Enterococcus faecium [19] = assay: Inhibition of carbonic anhydrase in Enterococcus faecium NR-31972 assessed as antibacterial activity incubated for 18 to 20 hrs in presence of 5% CO2 by CLSI protocol based broth microdilution assay; conditions: time hrs 18-20; procedure, shortened: as §1
Enterococcus faecium [20] = assay: Inhibition of carbonic anhydrase in Enterococcus faecium NR-31971 assessed as antibacterial activity incubated for 18 to 20 hrs in presence of 5% CO2 by CLSI protocol based broth microdilution assay; conditions: time hrs 18-20; procedure, shortened: as §1
Enterococcus faecium [21] = assay: Inhibition of carbonic anhydrase in Enterococcus faecium NR-31971 assessed as antibacterial activity incubated for 18 to 20 hrs in presence of ambient air by CLSI protocol based broth microdilution assay; conditions: time hrs 18-20; procedure, shortened: as §1
Enterococcus faecalis [22] = assay: Inhibition of carbonic anhydrase in Enterococcus faecalis HM-334 assessed as antibacterial activity incubated for 18 to 20 hrs in presence of ambient air by CLSI protocol based broth microdilution assay; conditions: time hrs 18-20; procedure, shortened: as §1
Enterococcus faecium [23] = assay: Inhibition of carbonic anhydrase in Enterococcus faecium NR-31972 assessed as antibacterial activity incubated for 18 to 20 hrs in presence of ambient air by CLSI protocol based broth microdilution assay; conditions: time hrs 18-20; procedure, shortened: as §1
Enterococcus faecium [24] = assay: Inhibition of carbonic anhydrase in Enterococcus faecium HM-965 assessed as antibacterial activity incubated for 18 to 20 hrs in presence of 5% CO2 by CLSI protocol based broth microdilution assay; conditions: time hrs 18-20; procedure, shortened: as §1
Enterococcus faecium [25] = assay: Inhibition of carbonic anhydrase in Enterococcus faecium HM-965 assessed as antibacterial activity incubated for 18 to 20 hrs in presence of ambient air by CLSI protocol based broth microdilution assay; conditions: time hrs 18-20; procedure, shortened: as §1
Enterococcus faecium [26] = assay: Bacteriostatic activity against Enterococcus faecium ATCC 700221 assessed as reduction in bacterial burden at 5 times MIC preincubated for 24 hrs followed by replating on soya agar plates and measured after 16 hrs by time-kill assay; type: functional, organism-based
Procedure, shortened: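 E. faecium ATCC 700221 overnight culture diluted in trypticase soy broth to 3.5 × 10⁶ CFU/mL. […] Samples taken at 2, 4, 6, 8, 12 and 24 h, diluted in PBS and plated on trypticase soy agar. Colonies counted after 16 h at 37 °C. Detection limit 100 CFU/mL. Two-way ANOVA with Dunnett's test.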

[27] = Apparent permeability across basolateral to apical side in human Caco2 cells; type: ADME, cell-based; conditions: caco-2
Procedure, shortened: (§4)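 Bi-directional Caco-2 monolayer permeability, run at Eurofins: donor at pH 6.5, receiver at pH 7.4, both A→B and B→A. Papp derived from receiver concentration at the end point, incubation time, monolayer area and mid-point donor concentration. Concentrations taken as peak areas.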

Enterococcus faecium [28] = assay: Antibacterial activity against Enterococcus faecium ATCC 700221 by CLSI protocol based assay; type: functional; procedure, shortened: as §2
[29] = Apparent permeability across apical to basolateral side in human Caco2 cells; type: ADME, cell-based; conditions: caco-2; procedure, shortened: as §4

Row | SMILES | MIC (Enterococcus faecium [2]) [µg/mL] | Activity (Enterococcus faecalis [3]) | MIC (Enterococcus faecium [4]) [µg/mL] | MIC (Enterococcus faecium [5]) [µg/mL] | Activity (Enterococcus faecalis [7]) | CC50 at 2 h [10] [µg/mL] | Activity (Caco-2) | MIC (Enterococcus faecium [1]) [µg/mL] | MIC (Enterococcus faecium [6]) [µg/mL] | MIC (Enterococcus faecalis [18]) [µg/mL] | MIC (Enterococcus faecium [19]) [µg/mL] | MIC (Enterococcus faecium [20]) [µg/mL] | MIC (Enterococcus faecium [21]) [µg/mL] | MIC (Enterococcus faecalis [22]) [µg/mL] | MIC (Enterococcus faecium [23]) [µg/mL] | MIC (Enterococcus faecium [24]) [µg/mL] | MIC (Enterococcus faecium [25]) [µg/mL] | MIC (Enterococcus faecium [28]) [µg/mL] | also measured
1 | CC(C)(C)CC(=O)Nc1nnc(S(N)(=O)=O)s1 | 0.03 (≈ 0.108 µM) | Active | 0.03 (≈ 0.108 µM) | 0.015 (≈ 0.0539 µM) | Active | > 128 | Non-Toxic |  |  |  |  |  |  |  |  |  |  |  | inhibition (Enterococcus faecium [1]): Active; inhibition (Enterococcus faecium [6]): inactive; MIC (Enterococcus faecium [8]): 0.007 µg/mL (≈ 0.0251 µM); MIC (Enterococcus faecium [9]): 0.06 µg/mL (≈ 0.216 µM); MIC (Enterococcus faecium [11]): 0.015 µg/mL (≈ 0.0539 µM); MIC (Enterococcus faecium [12]): 0.015 µg/mL (≈ 0.0539 µM); MIC (Enterococcus faecium [13]): 0.015 µg/mL (≈ 0.0539 µM); MIC (Enterococcus faecium [14]): 0.007 µg/mL (≈ 0.0251 µM); MIC (Enterococcus faecalis [15]): 0.03 µg/mL (≈ 0.108 µM); MIC (Enterococcus faecalis [16]): 0.03 µg/mL (≈ 0.108 µM); MIC (Enterococcus faecium [17]): 0.015 µg/mL (≈ 0.0539 µM)
2 | NS(=O)(=O)c1nnc(NC(=O)CC2CCCCC2)s1 | 0.125 (≈ 0.411 µM) | Active | 0.125 (≈ 0.411 µM) | 0.125 (≈ 0.411 µM) | Active | > 128 | Non-Toxic | 0.06 | > 64 | > 64 | > 64 | > 64 | 0.03 | 0.03 | 0.06 | > 64 | 0.06 |  | 
3 | CC(=O)Nc1nnc(S(N)(=O)=O)s1 [ACETAZOLAMIDE] |  |  |  |  |  |  |  | 1 | > 64 | > 64 | > 64 | > 64 | 2 | 2 | 2 | > 64 | 2 | 0.5 (≈ 2.25 µM) | Activity (Enterococcus faecium [26]): Active; Papp B→A [27]: 0.77 ×10⁻⁶ cm/s; Papp A→B [29]: 0.19 ×10⁻⁶ cm/s
4 | CCOc1ccc2nc(S(N)(=O)=O)sc2c1 [ETHOXZOLAMIDE] |  |  |  |  |  |  |  |  |  |  |  |  |  |  |  |  |  | 1 (≈ 3.87 µM) | 
